Assays:
Cytochrome P450 2C19 = Cytochrome P450 2C19 (Homo sapiens, UniProt P33261); test: Activity of human CYP2C19 expressed in microsomes isolated from baculovirus infected insect cell assessed as enzyme-mediated 5-hydroxy-5-(4-((6-methoxy-1-methyl-1H-benzo[d]imidazol-2-yl)methoxy)benzyl)thiazolidine-2,4-dione formation at 20 uM after 2 hrs by radio-HPLC/LC-MS/MS analysis in presence of NADPH-generating system and NADPH-generating system/SAM; assay type: ADME
Summary of the method: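 Baculovirus/insect-cell microsomes expressing single human CYPs, 1 mg/ml protein, with 50 mM potassium phosphate (pH 7.4) or 100 mM Tris-HCl (pH 7.5). NADPH-generating system: 2 mM NADP⁺, 20 mM glucose 6-phosphate, 2 units/ml G6PDH, 10 mM MgCl₂. [¹⁴C]rivoglitazone at 20 μM, 2 h at 37°C with shaking. Control used insect-cell control supersomes. Stopped with acetonitrile; supernatant concentrated under nitrogen; metabolites analysed by radio-HPLC, LC-MS and LC-MS/MS.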

Liver microsome [1] = test: Drug metabolism in human liver microsomes assessed as formation of 2-amino-3-((1-carboxy-2-(4-((6-methoxy-1-methyl-1H-benzo[d]imidazol-2-yl)methoxy)phenyl)ethyl)disulfanyl)propanoic acid at 20 uM by radio-HPLC/LC-MS/MS analysis; assay type: ADME
[2] = Drug metabolism in rat hepatocytes assessed as formation of (2S,3S,4S,5R,6R)-3,4,5-trihydroxy-6-(5-(4-((6-methoxy-1-methyl-1H-benzo[d]imidazol-2-yl)methoxy)benzyl)-2,4-dioxothiazolidin-3-yl)tetrahydro-2H-pyran-2-carboxylic acid at 30 uM after 3 hrs by radio-HPLC/LC-MS/MS analysis; assay type: ADME, cell-based, Hepatocyte
[3] = Drug metabolism in rat hepatocytes assessed as formation of 3-(4-((6-methoxy-1-methyl-1H-benzo[d]imidazol-2-yl)methoxy)phenyl)-2-(methylthio)propanamide at 30 uM after 3 hrs by radio-HPLC/LC-MS/MS analysis in presence of NADPH-generating system/SAM; assay type: ADME, cell-based, Hepatocyte
[4] = target: T1, UDP-glucuronosyltransferase 2B7 (Homo sapiens, UniProt P16662); test: Activity of human UGT2B7 expressed in microsomes isolated from baculovirus infected insect cell assessed as enzyme-mediated 3-(4-((6-methoxy-1-methyl-1H-benzo[d]imidazol-2-yl)methoxy)phenyl)-2-(methylsulfinyl)propanamide formation at 20 uM after 4 hrs by radio-HPLC/LC-MS/MS analysis in presence of NADPH-generating system/SAM; assay type: ADME
T1 sequence (P16662 whole entry): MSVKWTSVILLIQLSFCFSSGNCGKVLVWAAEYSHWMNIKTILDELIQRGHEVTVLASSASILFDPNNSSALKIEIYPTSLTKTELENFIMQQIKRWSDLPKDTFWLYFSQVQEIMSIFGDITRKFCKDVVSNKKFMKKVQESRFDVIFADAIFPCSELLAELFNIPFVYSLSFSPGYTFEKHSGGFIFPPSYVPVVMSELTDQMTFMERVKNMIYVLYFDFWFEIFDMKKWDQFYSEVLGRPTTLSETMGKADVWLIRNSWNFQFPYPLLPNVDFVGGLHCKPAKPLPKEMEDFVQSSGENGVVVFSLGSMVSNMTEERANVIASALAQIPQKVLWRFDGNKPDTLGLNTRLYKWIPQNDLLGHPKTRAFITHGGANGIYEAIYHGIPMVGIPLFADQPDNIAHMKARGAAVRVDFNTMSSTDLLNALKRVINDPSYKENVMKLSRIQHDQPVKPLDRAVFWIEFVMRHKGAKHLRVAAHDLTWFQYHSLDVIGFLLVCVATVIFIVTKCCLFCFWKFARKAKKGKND

[5] = target: T2, UDP-glucuronosyltransferase 2B15 (Homo sapiens, UniProt P54855); test: Activity of human UGT2B15 expressed in microsomes isolated from baculovirus infected insect cell assessed as enzyme-mediated (2S,3S,4S,5R,6R)-3,4,5-trihydroxy-6-(5-(4-((6-methoxy-1-methyl-1H-benzo[d]imidazol-2-yl)methoxy)benzyl)-2,4-dioxothiazolidin-3-yl)tetrahydro-2H-pyran-2-carboxylic acid formation at 20 uM after 4 hrs by radio-HPLC/LC-MS/MS analysis in presence of UDPGA; assay type: ADME
T2 sequence (P54855 whole entry): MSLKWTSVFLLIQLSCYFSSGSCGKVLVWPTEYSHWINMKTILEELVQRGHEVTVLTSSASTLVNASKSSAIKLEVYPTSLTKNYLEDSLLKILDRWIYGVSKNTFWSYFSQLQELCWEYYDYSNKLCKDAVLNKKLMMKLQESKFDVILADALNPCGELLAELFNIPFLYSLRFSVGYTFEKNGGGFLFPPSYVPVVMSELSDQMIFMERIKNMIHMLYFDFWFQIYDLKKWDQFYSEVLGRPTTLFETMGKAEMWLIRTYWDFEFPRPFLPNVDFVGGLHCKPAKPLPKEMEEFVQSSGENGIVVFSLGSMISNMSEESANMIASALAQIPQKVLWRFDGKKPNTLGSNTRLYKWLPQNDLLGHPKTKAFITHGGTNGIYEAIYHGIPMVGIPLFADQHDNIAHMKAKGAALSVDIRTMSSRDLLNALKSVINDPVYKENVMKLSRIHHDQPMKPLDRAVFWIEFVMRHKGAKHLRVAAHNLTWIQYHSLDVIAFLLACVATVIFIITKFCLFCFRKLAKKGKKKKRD

Cytochrome P450 3A4 = Cytochrome P450 3A4 (Homo sapiens, UniProt P08684); test: Activity of human CYP3A4 expressed in microsomes isolated from baculovirus infected insect cell assessed as enzyme-mediated 2-((4-((2,4-dioxothiazolidin-5-yl)methyl)phenoxy)methyl)-1-methyl-1H-benzo[d]imidazol-6-yl hydrogen sulfate formation at 20 uM after 2 hrs by radio-HPLC/LC-MS/MS analysis; assay type: ADME
Cytochrome P450 3A4, sequence (P08684 whole entry): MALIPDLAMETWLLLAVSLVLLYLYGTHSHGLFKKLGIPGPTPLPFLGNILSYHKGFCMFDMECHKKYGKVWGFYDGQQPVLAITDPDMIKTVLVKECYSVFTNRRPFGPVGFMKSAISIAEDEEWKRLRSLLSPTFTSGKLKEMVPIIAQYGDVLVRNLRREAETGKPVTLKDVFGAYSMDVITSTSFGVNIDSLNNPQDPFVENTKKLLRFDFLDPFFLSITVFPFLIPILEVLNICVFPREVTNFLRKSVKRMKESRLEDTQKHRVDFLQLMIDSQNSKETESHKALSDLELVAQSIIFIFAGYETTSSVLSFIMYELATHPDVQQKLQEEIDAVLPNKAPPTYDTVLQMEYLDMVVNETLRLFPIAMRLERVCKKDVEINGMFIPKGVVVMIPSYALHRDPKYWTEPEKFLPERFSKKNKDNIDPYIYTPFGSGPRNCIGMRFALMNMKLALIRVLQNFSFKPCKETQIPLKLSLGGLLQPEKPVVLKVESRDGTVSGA
Summary of the method: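 Baculovirus-insect-cell microsomes expressing the human CYP (1 mg/ml protein) were incubated with [14C]rivoglitazone (20 μM) in 50 mM potassium phosphate (pH 7.4) or 100 mM Tris-HCl (pH 7.5) with an NADPH-generating system (2 mM NADP+, 20 mM glucose 6-phosphate, 2 units/ml G6PDH, 10 mM MgCl2) for 2 h at 37°C. Insect-cell control supersomes served as the control. Reactions were stopped with acetonitrile, and the concentrated supernatants were analysed by radio-HPLC, LC-MS and LC-MS/MS.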

Liver microsome [6] = test: Drug metabolism in human liver microsomes assessed as formation of 3-(4-((6-methoxy-1-methyl-1H-benzo[d]imidazol-2-yl)methoxy)phenyl)-2-(methylthio)propanoic acid at 20 uM after 2 to 4 hrs by radio-HPLC/LC-MS/MS analysis in presence of NADPH-generating system/SAM and UDPGA/SAM; assay type: ADME

Cytochrome P450 2C19, sequence (P33261 whole entry): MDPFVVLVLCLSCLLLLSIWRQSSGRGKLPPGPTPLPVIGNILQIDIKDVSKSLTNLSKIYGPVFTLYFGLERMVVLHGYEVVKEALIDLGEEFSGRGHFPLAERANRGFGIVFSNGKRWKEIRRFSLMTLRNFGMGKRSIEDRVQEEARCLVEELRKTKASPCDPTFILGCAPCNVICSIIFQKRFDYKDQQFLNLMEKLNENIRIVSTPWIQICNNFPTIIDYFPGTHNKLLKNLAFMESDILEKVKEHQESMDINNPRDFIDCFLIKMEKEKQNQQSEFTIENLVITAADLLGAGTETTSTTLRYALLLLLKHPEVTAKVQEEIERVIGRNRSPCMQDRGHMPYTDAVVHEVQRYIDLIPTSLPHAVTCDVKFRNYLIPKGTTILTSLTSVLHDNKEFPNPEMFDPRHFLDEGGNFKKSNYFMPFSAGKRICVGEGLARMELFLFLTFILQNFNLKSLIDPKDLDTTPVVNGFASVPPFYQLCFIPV

- Drug metabolism (Cytochrome P450 2C19): metabolite_detected
- Drug metabolism (Liver microsome [1]): metabolite_not_detected
- Drug metabolism [2]: metabolite_detected
- Drug metabolism [3]: metabolite_detected
- Drug metabolism [4]: metabolite_not_detected
- Drug metabolism [5]: metabolite_not_detected
- Drug metabolism (Cytochrome P450 3A4): metabolite_not_detected
- Drug metabolism (Liver microsome [6]): metabolite_detected
SMILES: COc1ccc2nc(COc3ccc(C[14CH]4SC(=O)NC4=O)cc3)n(C)c2c1.Cl (racemic)

Reference: ChEMBL document CHEMBL3526048, “In vitro metabolism of rivoglitazone, a novel peroxisome proliferator-activated receptor γ agonist, in rat, monkey, and human liver microsomes and freshly isolated hepatocytes” (Drug Metab Dispos, 2011)
